Drawing on ChEMBL document CHEMBL4513216, “Probing the Open Global Health Chemical Diversity Library for Multistage-Active Starting Points for Next-Generation Antimalarials” (ACS Infect Dis, 2020), this text covers cytotoxicity for 97 compounds.

The data set is described as follows: Toxicity liver stage against HepG2, at 10uM. In kind it is cell-based. Particulars: human, HepG2-A16-CD81EGFP cells; read-out: INHIBITION
On the set-up: test concentration 10 uM, cell line HepG2-A16-CD81EGFP. The method in brief: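 Uninfected HepG2-A16-CD81EGFP cells, 3 × 10^3 per well, 1536-well, plated on prespotted compound at 10 μM final, parasite-free screening media added to match infected plates; puromycin 10 μM positive, DMSO 0.5% negative; run in parallel with 48 h PbLuc assay at 37 °C, 5% CO2; viability by CellTiter-Glo luminescence, normalized to controls.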
With `COc1cccc2ccn(CC(=O)NC(C)C)c12`, the cytotoxicity at 10 µM was -37%.
`CC1=Nc2c(c(O)nn2C(C)C)C(c2cn(C)nc2C)S1` (configuration not stated): the cytotoxicity at 10 µM was -3.53%.
With `O=C(Cn1nc2c(cc1=O)CSCC2)NC(Cc1ccccc1)C(=O)O` (configuration not stated), the cytotoxicity at 10 µM is -10.1%.
Consider `CCN1CCC2(CC1)NC(=O)c1cc(Br)ccc1-n1nnnc12`, for which the cytotoxicity at 10 µM is 1.47%.
As for `CC(C)n1cc(S(=O)(=O)N2CCCCCC2)cn1`, the figure is 10%; as for `CCc1nc(NCC(=O)N2CCOCC2)c2c(n1)c(C)nn2CC`, 7.05%; as for `CNc1ncccc1CN1CCN(C)CC(C(N)=O)C1` (configuration not stated), 0.106%.
As for `CC(=O)N1CCCC(c2nnc3n2CCN(C(=O)C2CCCCC2)C3)C1` (configuration not stated), the figure is 0.685%; as for `Cc1cc2nccc(C3CCCN(C(=O)c4cnccn4)C3)n2n1` (configuration not stated), 10.5%.
As for `Cc1nc(N(C)C)cc(C2(C)CCNCC2)n1`, the figure is -6.07%.
`CC1CCc2nc(NS(=O)(=O)c3cnn(C)c3)sc2C1` (configuration not stated): the cytotoxicity at 10 µM was -0.842%.
Turning to `CCC(Sc1ncc(CO)n1C)c1ccccc1` (configuration not stated), the cytotoxicity at 10 µM is -45.3%.
As for `Cc1ccc(C)c(-n2ncc(NC(=O)NC3(C)CCOC3)c2C)c1` (configuration not stated), the figure is -41.6%.
As for `CCCn1ccnc1-c1cccc(NC2CCOC2)c1` (configuration not stated), the figure is -3.1%; as for `O=S(=O)(N1CCCC1)N1CCN(CC2CCCO2)CC1` (configuration not stated), -0.185%; as for `CCc1ocnc1C(=O)N1CCOC(c2nc(C(C)C)n[nH]2)C1` (configuration not stated), 7.43%.
Under `CN(C)CC(O)Cn1cc(NCc2ccc(Br)cc2)cn1` (configuration not stated) stands 7.48%.
`Cc1cc(CNS(=O)(=O)CCCC#N)ccc1N(C)C`: the cytotoxicity at 10 µM is -5.18%.
Under `CCc1nnc(C(C)N2CCN(CCC(=O)NC3CC3)CC2)o1` (configuration not stated) stands 16%; under `Cc1noc(CCCNC(=O)C2CSCN2C(=O)C(C)(C)C)n1` (configuration not stated), -54.4%; under `COC(=O)CN(C(=O)c1ccc(Cl)cn1)c1cccc(F)c1`, -8.61%.
Under `Cc1cc(NC(=O)N2CCOCC2)nn1-c1ccccc1Cl` stands 11.1%; under `Cn1cc(CC2CC(=O)N(Cc3ccccc3OC(F)F)C2=O)cn1` (configuration not stated), 2.21%; under `O=C(NCC1CCC1)c1cccc(CN2CCS(=O)(=O)CC2)c1`, -7.89%.
Under `CCSc1cc(C(=O)NC2CCN(C(=O)c3ccccc3)CC2)ccn1` stands 13.5%; under `Cn1cc(N2CCC(NC(=O)c3ccccc3F)C2=O)cn1` (configuration not stated), -1.26%; under `CCC(CC)c1cc(CNC(=O)N2CCC(n3cncn3)CC2)on1`, -4.16%.
With `CCCc1nc(C)c(C(=O)NCC2CCN(C3CC3)C2)s1` (configuration not stated), the cytotoxicity at 10 µM is -9.34%.
As for `O=C(Nc1ccc(CC(=O)N2CCSCC2)cc1)NC1CCCC1`, the figure is -7.01%; as for `O=C(Nc1ccc(F)c(-n2cccc2)c1)NC1(CCO)CCOCC1`, 8.67%.
As for `CN(C)c1nc(N)nc(CSCCC(=O)Nc2cccc(Cl)c2)n1`, the figure is 0.779%.
As for `O=S(=O)(c1ccccc1)N1CCN(Cc2ccc(F)cc2Br)CC1`, the cytotoxicity at 10 µM was -2.57%.
On to `CC(=O)N1CCCN(Cc2cc(F)cc(Br)c2)CC1`, for which the cytotoxicity at 10 µM is 7.72%.
Take `NC(=O)CN1CCC(OCc2ccc(Cl)c(Cl)c2)CC1`: the cytotoxicity at 10 µM was -0.497%.
Under `CN(CC(=O)c1ccc2[nH]c(=O)[nH]c2c1)Cc1ccc2c(c1)OCO2` stands 5.34%; under `COCCN1CCCN(C(=O)c2oc(C)nc2C)CC1`, 2.04%.
As to `COCCCN(Cc1ccccc1Cl)C1CCS(=O)(=O)C1` (configuration not stated), the cytotoxicity at 10 µM is 17.1%.
Under `N#Cc1cccc(CN(CCO)Cc2ccsc2)c1` stands 19.6%; under `O=C(CNc1ccccc1S(=O)(=O)C(F)F)NCc1ccco1`, -53%; under `O=C(NCC1(O)CCOC1)NCC1(c2ccccc2Cl)CC1` (configuration not stated), -45.7%.
For the compound `Cn1ncc2c1C(COCC1CC1)CN(S(C)(=O)=O)C2` (configuration not stated), the cytotoxicity at 10 µM was -73.6%.
As for `N#Cc1cccc(N2CC3(CCN(C(=O)NC4CC4)C3)CC2=O)c1` (configuration not stated), the figure is -0.987%; as for `CN(C)CC(=O)N1CCc2onc(Cn3cccn3)c2C1`, -3.83%; as for `CN1CCC2(CC1)CN(C(=O)c1cccnc1)Cc1ccccc12`, -66.2%.
As for `CCOc1ncccc1CNc1cc(COC)ncn1`, the cytotoxicity at 10 µM is 6.41%.
As for `COCC(NC(=O)c1cn2ccsc2n1)c1ccnn1C` (configuration not stated), the figure is -47.8%; as for `Cc1nccn1CCC1CCCCN1Cc1cnc(N(C)C)nc1` (configuration not stated), 1.45%; as for `Fc1cccc(-c2noc3c2CN(Cc2cncn2C2CC2)CC3)c1`, -1.24%.
As for `NC(=O)COc1ccc(CN2CCNC(C(=O)NC3CC3)C2)cc1Cl` (configuration not stated), the figure is 0.887%; as for `Cc1ccc2nc(C)c(C)c(C(=O)N3CCC4(CCO4)CC3)c2c1`, 0.707%.
On to `CC(C)c1nccn1C(C)C(=O)NCc1noc(Cc2cccs2)n1` (configuration not stated), for which the cytotoxicity at 10 µM is -4.91%.
Take `Cc1cccc2nc(C(=O)N3CCC4(CCC(=O)N(C)C4)CC3)c(F)n12`: the cytotoxicity at 10 µM is -0.103%.
Under `c1c[nH]c(-c2cn(CCSc3cnn[nH]3)nn2)n1` stands -47.5%; under `N#Cc1ccc(C(=O)N2CCCC3(C=Cc4ccccc4O3)CC2)cn1` (configuration not stated), 11.8%; under `Cc1cc(C(=O)N2CCCC(C(=O)c3cccs3)C2)c(=O)[nH]c1C` (configuration not stated), -7.01%.
Turning to `Cc1cccc(-n2ncc3c2CCCC3NCc2cnn(C)c2C)c1C` (configuration not stated), the cytotoxicity at 10 µM came out at 13.8%.
Under `Cc1ccc(-c2ccnc(N[C@H]3COC[C@@H]3N3CCCC3)n2)c(C)n1` stands -1.45%; under `Cc1ccc(C)c(-n2cc(CN3CCOCC3)c(-c3ccccc3)n2)c1`, 13.1%.
Under `CCc1nc(N2CCCN(c3ncccn3)CC2)c2cnn(C)c2n1` stands 2.22%.
Turning to `CS(=O)(=O)N1CCCC1C(=O)Nc1cnc2n1CCCC2` (configuration not stated), the cytotoxicity at 10 µM came to 2.72%.
Under `Cc1cc(N2CCN(C(=O)C(C)n3ccnc3C(C)C)CC2)cc(C)n1` (configuration not stated) stands -3.59%; under `COc1ncccc1CN1CCc2[nH]cnc2C1CCSC` (configuration not stated), -13.7%.
As for `COCCN1CC(c2nc(CC3CCN(C)CC3)no2)CCC1=O` (configuration not stated), the figure is 2.06%; as for `O=C1N(Cc2ccccc2F)CCCC12CCN(C1CCSCC1)C2` (configuration not stated), 0.0366%; as for `O=C(c1cccn1Cc1cccs1)N1CCN2CCCCC2C1` (configuration not stated), -7.42%.
Take `OCCN1CCN(Cc2coc(-c3cccc(Cl)c3)n2)CC1`: the cytotoxicity at 10 µM was -21.6%.
Under `O=C(NCC1CCOC1)N1CCN(Cc2ccc3c(c2)OCO3)CC1` (configuration not stated) stands -4.33%.
As for `CC(C)c1ncc2c(n1)CN(Cc1nc(-c3ccsc3)no1)CC2`, the figure is 2.05%; as for `O=C(NCc1cc[nH]n1)N1CCN(c2ncccn2)CC1`, -3.29%.
Turning to `CCCc1n[nH]c(C2CN(C(=O)c3cccc4[nH]ncc34)CCO2)n1` (configuration not stated), the cytotoxicity at 10 µM was -2.87%.
For `O=C1NCCN1C1CCN(Cc2coc(-c3ccccc3)n2)CC1`, the cytotoxicity at 10 µM is -1.54%.
As for `c1ccc(-n2nc(CNC3CCc4ncnn4C3)c3c2CCC3)cc1` (configuration not stated), the cytotoxicity at 10 µM is -12.9%.
With `CN1CCOC(CNC(=O)COc2ccc(F)cc2F)C1` (configuration not stated), the cytotoxicity at 10 µM is -5.51%.
For the compound `Cc1nc(C)n(CC2CCCN(CC(=O)Nc3nnc(C)s3)C2)n1` (configuration not stated), the cytotoxicity at 10 µM is -18.9%.
For the compound `Cc1occc1C(=O)NCc1cccnc1N(C)C`, the cytotoxicity at 10 µM is -5.89%.
For `c1cncc(CNC2CCc3ncnn3C2)c1` (configuration not stated), the cytotoxicity at 10 µM is -7.91%.
Under `CC(C)c1nnc(CN2CCN(C(C)c3nc(C4CC4)no3)CC2)o1` (configuration not stated) stands 3.48%; under `CN(Cc1nc2ccccc2n1C)CC1CCCN1c1cccnn1` (configuration not stated), -4.41%; under `COc1cccc(-c2nc(CNCCCn3cccn3)cs2)c1`, -19.7%.
Under `CC(C)c1nn(C)c(N2CCOCC2)c1CNCC(=O)N(C)C` stands -4.3%; under `CCN(CC)C(=O)C(c1ccccc1)N1CCn2c(C)nnc2C1` (configuration not stated), 5.57%.
With `O=C(CCc1cnn(-c2ccccc2)c1)N1CCCC(n2cccn2)C1` (configuration not stated), the cytotoxicity at 10 µM is 2.1%.
Regarding `O=C(CN1CCC(c2ccnn2CCO)CC1)NCC1CC1`, the cytotoxicity at 10 µM is -3.25%.
Under `CCn1ccnc1CN1CCOC(CNc2cccnn2)C1` (configuration not stated) stands 0.762%.
With `Cc1ccccc1OC1CCN(CC(=O)Nc2cnn(C)c2C)CC1`, the cytotoxicity at 10 µM was -8.09%.
As for `O=C(CC1CC1)NCc1cn2c(n1)CN(Cc1nccs1)CC2`, the cytotoxicity at 10 µM was -74.1%.
For the compound `Cn1cc(CN2CCn3cc(CNC(=O)CC4CC4)nc3C2)cn1`, the cytotoxicity at 10 µM was -83.3%.
Under `O=c1cc(CNS(=O)(=O)C2CC2)nc2n1CCCN(CC1CC1)C2` stands -104%; under `CN(C)C(=O)c1cnc2n1CCN(Cc1cccc(C#N)c1)C2`, -77.3%; under `Cc1cc(CN2C[C@@H]3COC[C@@H](C(=O)N4CCCCO4)[C@@H]3C2)oc1C`, -72.8%.
Under `CN(Cc1ccco1)[C@@H]1CN(CC2CCOCC2)[C@@H]2CCCO[C@H]12` stands -76.4%; under `CC1c2ncc(CN3CCN(C)CC3)n2CCN1Cc1cnn(C)c1` (configuration not stated), 7.77%.
`CN(C)C(=O)CN1C(=O)CCC12CCN(Cc1cccn1C)CC2`: the cytotoxicity at 10 µM came to 6.45%.
For `Cc1ccoc1C(=O)N1C[C@H](OCc2cccnc2)[C@H]2OCCC[C@H]21`, the cytotoxicity at 10 µM is -5.28%.
As for `CN(C)CCOCC1CN(Cc2cccs2)Cc2ccnn2C1` (configuration not stated), the figure is -0.903%; as for `O=C(Cc1ccncc1)N1C[C@@H]2CC[C@H]1CN(Cc1cccnc1)C2`, 2.89%; as for `CC(=O)Nc1ccsc1C(=O)N1CC[C@H]2CC[C@@H](C1)N2C`, -1.47%.
